ChEMBL document CHEMBL5705891, “Small-molecule kinase inhibitors provide insight into Mps1 cell cycle function” (Nat Chem Biol, 2010)
Blank lines part the entries; values can stand above or below the compound they belong to. Activity calls are given as the source filed them. No cut-off for these calls is given here.

How the values were obtained:
[1] = target: Leukocyte tyrosine kinase receptor (Homo sapiens, UniProt P29376); assay: Inhibition of LTK (unknown origin) assessed as residual enzyme activity at 10 uM by Ambit kinase binding assay relative to control
[2] = target: Ankyrin repeat and protein kinase domain-containing protein 1 (Homo sapiens) (UniProt Q8NFD2); assay: Inhibition of ANKK1 (unknown origin) assessed as residual enzyme activity at 10 uM by Ambit kinase binding assay relative to control
[3] = target: Aurora kinase C (Homo sapiens) (UniProt Q9UQB9); assay: Inhibition of AURKC (unknown origin) assessed as residual enzyme activity at 10 uM by Ambit kinase binding assay relative to control
[4] = target: Serine/threonine-protein kinase 25 (Homo sapiens) (UniProt O00506); assay: Inhibition of YSK1 (unknown origin) assessed as residual enzyme activity at 10 uM by Ambit kinase binding assay relative to control
[5] = target: Calcium/calmodulin-dependent protein kinase kinase 1 (Homo sapiens) (UniProt Q8N5S9); assay: Inhibition of CAMKK1 (unknown origin) assessed as residual enzyme activity at 10 uM by Ambit kinase binding assay relative to control
[6] = target: Serine/threonine-protein kinase 24 (Homo sapiens) (UniProt Q9Y6E0); assay: Inhibition of MST3 (unknown origin) assessed as residual enzyme activity at 10 uM by Ambit kinase binding assay relative to control
[7] = target: Dual specificity protein kinase CLK2 (Homo sapiens) (UniProt P49760); assay: Inhibition of CLK2 (unknown origin) assessed as residual enzyme activity at 10 uM by Ambit kinase binding assay relative to control
[8] = target: Calcium/calmodulin-dependent protein kinase kinase 2 (Homo sapiens) (UniProt Q96RR4); assay: Inhibition of CAMKK2 (unknown origin) assessed as residual enzyme activity at 10 uM by Ambit kinase binding assay relative to control
[9] = target: Serine/threonine-protein kinase pim-3 (Homo sapiens) (UniProt Q86V86); assay: Inhibition of PIM3 (unknown origin) assessed as residual enzyme activity at 10 uM by Ambit kinase binding assay relative to control
HCT-116 = assay: Induction of apoptosis in human HCT-116 cells assessed as increase in cleaved PARP level at 5 to 10 uM measured after 48 hrs by immunoblot analysis; assay type: functional, cell-based; conditions: dose 5-10 µM
[10] = target: Mitogen-activated protein kinase 7 (Homo sapiens) (UniProt Q13164); assay: Inhibition of ERK5 (unknown origin) assessed as residual enzyme activity at 10 uM by Ambit kinase binding assay relative to control
U2OS [11] = assay: Reversal of nocodazole-induced mitotic arrest in human U2OS cells assessed as Ser10 phosphorylated Histone H3-positive 4c population at 10 uM incubated for 16 hrs by flow cytometry (reference value: 94 %); assay type: functional
HeLa S3 = assay: Effect on thymidine-treated human HeLa S3 cell populations after two cell doubling at 10 uM incubated for 4 hrs followed by thymidine release by immunofluorescence imaging analysis; assay type: functional, cell-based
TERT-RPE1 = assay: Antiproliferative activity against hTERT-RPE1 cells assessed as loss of clonal survival upto 25 uM incubated for 10 days by crystal violet staining based assay; assay type: toxicity, cell-based; conditions: human, tert-rpe1, 240 h, time 10 day
Outline: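 Colony outgrowth: cells plated at 200 cells per 60-mm dish, exposed to compound or DMSO vehicle and stained with crystal violet after 10 days. HCT116 grown in McCoy's 5A; A549 and HeLa in DMEM; hTERT-RPE1 in DMEM/F-12. All media had 10% FBS and penicillin/streptomycin, 37°C, 5% CO2. Quantified from 3 independent experiments, mean + SD, Student's t test.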

HeLa = assay: Antiproliferative activity against human HeLa cells at 10 uM incubated for 4 days by Syto60 staining based assay; assay type: functional, cell-based; conditions: time 4.0 day
Outline: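 Proliferation read by Syto60 nucleic acid stain fluorescence (excitation 635 nm, emission 695 nm) after treatment for up to 96 h. Each time point normalized to its DMSO control. Mean ± SD from 4 independent experiments. Cells kept at 37°C, 5% CO2 in 10% FBS-supplemented medium.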

Focal adhesion kinase 1 = Focal adhesion kinase 1 (Homo sapiens, UniProt Q05397); assay: Binding affinity to FAK (unknown origin) assessed as dissociation constant by Ambit kinase binding assay
U2OS [12] = assay: Reversal of s-trityl cysteine-induced mitotic arrest in human U2OS cells assessed as accumulation of 4N phosphorylated Histone H3-negative cells incubated for 16 hrs by flow cytometry; assay type: functional, cell-based; conditions: dose 5-10 µM
[13] = target: Aurora kinase B (Homo sapiens) (UniProt Q96GD4); assay: Inhibition of Aurora B phosphorylation at Thr232 in human U2OS cells by Western blot analysis; assay type: cell-based
Outline: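 Thymidine-released U2OS cells were treated with inhibitor or DMSO for 1 hr before mitotic entry, then with taxol (1 μM) plus MG132 (10 μM). Mitotic cells were collected by shake-off and immunoblotted for phospho-Aurora B (Thr232). Cyclin B served as the mitotic marker and the Mps1 mobility shift as autophosphorylation.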

U2OS [14] = assay: Induction of chromosome misalignment in human U2OS cells expressing histone H2B-GFP at 5 to 10 uM treated for 4 hrs followed by MG132 treatment for 30 to 60 mins and subsequent replacement of medium containing MG132 measured after 30 mins by immunofluoresence analysis; assay type: functional, cell-based; conditions: dose 5-10 µM, time 4.5-5 hrs
U2OS [15] = assay: Effect on thymidine-treated human U2OS cell populations after one cell doubling at 10 uM incubated for 4 hrs followed by thymidine release by immunofluorescence imaging analysis; assay type: functional, cell-based
U2OS [16] = assay: Induction of multipolar anaphases in thymidine-treated human U2OS cells expressing H2B-GFP and Plk4 overexpression measured for 30 mins by time lapse imaging analysis; assay type: functional, cell-based
Outline: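 Doxycycline-inducible Plk4 U2OS cells expressing H2B-GFP were blocked with thymidine for 18 hrs and released into doxycycline (2 μg·ml⁻¹) for 10 hrs. A second 18-hr thymidine block followed, then release for 6 hrs before 5 μM inhibitor, with or without Plk4 induction. Cells were imaged by time-lapse at 37°C, 5% CO₂, timed from NEBD, and bipolar versus multipolar anaphases were scored. Values are mean ± SD of 3 independent experiments.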

[17] = target: Mitogen-activated protein kinase 3 (Homo sapiens) (UniProt P27361); assay: Inhibition of ERK1 (unknown origin) assessed as residual enzyme activity at 10 uM by Ambit kinase binding assay relative to control
[18] = test system: Receptor-type tyrosine-protein kinase FLT3 (Homo sapiens), P36888 [D835Y]; assay: Inhibition of FLT3 D835Y mutant (unknown origin) assessed as residual enzyme activity at 10 uM by Ambit kinase binding assay relative to control
U2OS [19] = assay: Initiation of anaphase in human U2OS cells expressing histone H2B-GFP at 10 uM measured for 20 mins by fluorescence time-lapse microscopy (reference value: 10 %); assay type: functional
Outline: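 U2OS H2B-GFP cells were given DMSO or inhibitor and imaged by fluorescence time-lapse at 37°C, 5% CO₂, one frame every 2 min. NEBD-to-anaphase time was scored for 100 cells per population and plotted as cumulative percentage initiating anaphase.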

Activated CDC42 kinase 1 = Activated CDC42 kinase 1 (Homo sapiens, UniProt Q07912); assay: Binding affinity to TNK2 (unknown origin) assessed as dissociation constant by Ambit kinase binding assay
Sequence of Activated CDC42 kinase 1 (Q07912 whole entry): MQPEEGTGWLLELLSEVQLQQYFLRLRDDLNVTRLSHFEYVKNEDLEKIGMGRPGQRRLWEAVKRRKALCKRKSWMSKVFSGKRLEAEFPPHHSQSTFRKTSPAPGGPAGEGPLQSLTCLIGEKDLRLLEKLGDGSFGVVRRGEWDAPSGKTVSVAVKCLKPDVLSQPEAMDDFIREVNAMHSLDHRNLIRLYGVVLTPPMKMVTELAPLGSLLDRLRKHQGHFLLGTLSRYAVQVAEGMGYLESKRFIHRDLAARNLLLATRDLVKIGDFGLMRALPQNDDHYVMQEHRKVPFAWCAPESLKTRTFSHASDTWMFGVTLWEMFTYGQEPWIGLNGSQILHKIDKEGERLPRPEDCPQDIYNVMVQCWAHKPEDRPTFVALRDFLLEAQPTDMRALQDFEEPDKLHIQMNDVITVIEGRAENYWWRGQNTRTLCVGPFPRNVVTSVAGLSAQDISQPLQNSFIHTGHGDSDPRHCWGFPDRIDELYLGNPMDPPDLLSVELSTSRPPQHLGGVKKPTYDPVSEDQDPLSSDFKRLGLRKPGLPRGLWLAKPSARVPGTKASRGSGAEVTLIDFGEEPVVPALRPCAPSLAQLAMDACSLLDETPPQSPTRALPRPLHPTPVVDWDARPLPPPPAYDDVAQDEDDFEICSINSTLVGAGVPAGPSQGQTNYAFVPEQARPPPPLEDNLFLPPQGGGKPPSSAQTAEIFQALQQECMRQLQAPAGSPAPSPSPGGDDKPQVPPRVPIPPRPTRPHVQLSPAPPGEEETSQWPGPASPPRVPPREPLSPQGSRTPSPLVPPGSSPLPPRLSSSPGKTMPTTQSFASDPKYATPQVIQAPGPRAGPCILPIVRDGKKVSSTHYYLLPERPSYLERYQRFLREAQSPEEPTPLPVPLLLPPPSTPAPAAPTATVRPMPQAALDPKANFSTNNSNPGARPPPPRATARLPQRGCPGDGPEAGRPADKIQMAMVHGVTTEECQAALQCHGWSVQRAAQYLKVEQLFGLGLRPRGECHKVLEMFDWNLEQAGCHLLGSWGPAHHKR

Sequence of Serine/threonine-protein kinase 25 (Homo sapiens) (O00506 whole entry, looked up): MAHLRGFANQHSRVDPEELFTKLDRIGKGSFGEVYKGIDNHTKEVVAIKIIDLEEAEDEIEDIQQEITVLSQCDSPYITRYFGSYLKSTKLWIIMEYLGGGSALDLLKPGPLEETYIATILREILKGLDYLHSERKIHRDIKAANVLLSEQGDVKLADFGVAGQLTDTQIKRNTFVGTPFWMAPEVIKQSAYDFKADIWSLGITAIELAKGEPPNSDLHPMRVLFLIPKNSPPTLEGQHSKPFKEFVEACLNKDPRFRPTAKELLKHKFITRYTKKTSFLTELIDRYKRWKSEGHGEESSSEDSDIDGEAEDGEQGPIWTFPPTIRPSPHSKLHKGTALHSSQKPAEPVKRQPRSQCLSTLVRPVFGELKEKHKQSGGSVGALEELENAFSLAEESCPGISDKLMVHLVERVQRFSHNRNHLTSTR
Sequence of Calcium/calmodulin-dependent protein kinase kinase 2 (Homo sapiens) (Q96RR4 2-588 limits assumed): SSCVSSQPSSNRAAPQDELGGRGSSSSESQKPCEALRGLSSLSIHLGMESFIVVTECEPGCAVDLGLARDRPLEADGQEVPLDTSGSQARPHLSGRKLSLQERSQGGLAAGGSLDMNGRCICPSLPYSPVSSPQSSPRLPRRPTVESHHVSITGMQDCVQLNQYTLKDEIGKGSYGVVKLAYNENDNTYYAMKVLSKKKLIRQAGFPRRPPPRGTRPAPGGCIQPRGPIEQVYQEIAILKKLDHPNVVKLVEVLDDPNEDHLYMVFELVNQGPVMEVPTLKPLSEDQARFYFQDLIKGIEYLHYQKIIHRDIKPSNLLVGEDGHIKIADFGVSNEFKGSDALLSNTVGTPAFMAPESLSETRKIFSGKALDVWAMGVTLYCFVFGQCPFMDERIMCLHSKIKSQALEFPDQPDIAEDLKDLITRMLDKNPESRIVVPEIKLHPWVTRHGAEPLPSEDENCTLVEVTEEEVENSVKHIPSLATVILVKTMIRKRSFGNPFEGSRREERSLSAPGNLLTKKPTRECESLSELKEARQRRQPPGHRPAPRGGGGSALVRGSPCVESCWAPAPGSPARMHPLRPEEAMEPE
Sequence of Calcium/calmodulin-dependent protein kinase kinase 1 (Homo sapiens) (Q8N5S9 whole entry, looked up): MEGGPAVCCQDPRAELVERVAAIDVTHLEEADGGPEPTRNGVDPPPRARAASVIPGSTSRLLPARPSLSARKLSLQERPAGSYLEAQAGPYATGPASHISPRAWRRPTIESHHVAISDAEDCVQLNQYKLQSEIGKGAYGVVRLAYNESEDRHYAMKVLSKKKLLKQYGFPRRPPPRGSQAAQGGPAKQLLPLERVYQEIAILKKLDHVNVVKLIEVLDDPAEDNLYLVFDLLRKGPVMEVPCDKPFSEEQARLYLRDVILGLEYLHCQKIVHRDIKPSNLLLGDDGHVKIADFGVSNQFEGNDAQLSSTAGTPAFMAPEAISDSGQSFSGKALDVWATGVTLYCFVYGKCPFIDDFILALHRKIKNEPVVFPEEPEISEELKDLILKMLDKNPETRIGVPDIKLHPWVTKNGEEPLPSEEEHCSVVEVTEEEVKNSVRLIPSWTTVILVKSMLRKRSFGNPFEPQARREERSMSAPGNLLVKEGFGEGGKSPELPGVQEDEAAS
Sequence of Aurora kinase C (Homo sapiens) (Q9UQB9 whole entry): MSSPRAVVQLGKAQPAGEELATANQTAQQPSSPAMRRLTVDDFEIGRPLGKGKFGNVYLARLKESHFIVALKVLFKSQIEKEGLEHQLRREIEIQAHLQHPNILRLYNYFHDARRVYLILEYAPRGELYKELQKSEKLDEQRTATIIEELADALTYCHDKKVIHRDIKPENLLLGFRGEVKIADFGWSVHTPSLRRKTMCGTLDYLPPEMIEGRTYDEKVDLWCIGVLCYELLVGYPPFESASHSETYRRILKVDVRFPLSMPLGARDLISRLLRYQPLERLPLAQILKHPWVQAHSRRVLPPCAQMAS
Sequence of Ankyrin repeat and protein kinase domain-containing protein 1 (Homo sapiens) (Q8NFD2 whole entry, the tested form may be a part): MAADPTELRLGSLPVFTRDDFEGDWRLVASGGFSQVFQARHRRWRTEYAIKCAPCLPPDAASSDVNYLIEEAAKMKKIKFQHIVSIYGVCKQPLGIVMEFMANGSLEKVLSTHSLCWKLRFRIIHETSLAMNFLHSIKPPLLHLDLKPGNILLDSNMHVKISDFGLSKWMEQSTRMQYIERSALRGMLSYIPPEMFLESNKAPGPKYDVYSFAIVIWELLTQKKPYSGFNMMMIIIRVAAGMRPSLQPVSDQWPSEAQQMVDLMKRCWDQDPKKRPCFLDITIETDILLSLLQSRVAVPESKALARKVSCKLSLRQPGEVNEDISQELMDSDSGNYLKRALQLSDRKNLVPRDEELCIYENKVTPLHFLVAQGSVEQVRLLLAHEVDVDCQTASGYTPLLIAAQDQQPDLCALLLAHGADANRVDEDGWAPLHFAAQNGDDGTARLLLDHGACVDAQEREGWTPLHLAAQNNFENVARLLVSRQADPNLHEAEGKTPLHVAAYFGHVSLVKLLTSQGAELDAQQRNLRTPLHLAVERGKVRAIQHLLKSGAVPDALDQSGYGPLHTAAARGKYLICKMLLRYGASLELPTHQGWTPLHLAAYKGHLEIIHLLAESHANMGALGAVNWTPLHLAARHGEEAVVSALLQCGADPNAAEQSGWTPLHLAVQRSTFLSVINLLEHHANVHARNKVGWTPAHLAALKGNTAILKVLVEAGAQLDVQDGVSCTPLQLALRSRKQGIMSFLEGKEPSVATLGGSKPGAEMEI
Sequence of Mitogen-activated protein kinase 7 (Homo sapiens) (Q13164 2-816 limits assumed): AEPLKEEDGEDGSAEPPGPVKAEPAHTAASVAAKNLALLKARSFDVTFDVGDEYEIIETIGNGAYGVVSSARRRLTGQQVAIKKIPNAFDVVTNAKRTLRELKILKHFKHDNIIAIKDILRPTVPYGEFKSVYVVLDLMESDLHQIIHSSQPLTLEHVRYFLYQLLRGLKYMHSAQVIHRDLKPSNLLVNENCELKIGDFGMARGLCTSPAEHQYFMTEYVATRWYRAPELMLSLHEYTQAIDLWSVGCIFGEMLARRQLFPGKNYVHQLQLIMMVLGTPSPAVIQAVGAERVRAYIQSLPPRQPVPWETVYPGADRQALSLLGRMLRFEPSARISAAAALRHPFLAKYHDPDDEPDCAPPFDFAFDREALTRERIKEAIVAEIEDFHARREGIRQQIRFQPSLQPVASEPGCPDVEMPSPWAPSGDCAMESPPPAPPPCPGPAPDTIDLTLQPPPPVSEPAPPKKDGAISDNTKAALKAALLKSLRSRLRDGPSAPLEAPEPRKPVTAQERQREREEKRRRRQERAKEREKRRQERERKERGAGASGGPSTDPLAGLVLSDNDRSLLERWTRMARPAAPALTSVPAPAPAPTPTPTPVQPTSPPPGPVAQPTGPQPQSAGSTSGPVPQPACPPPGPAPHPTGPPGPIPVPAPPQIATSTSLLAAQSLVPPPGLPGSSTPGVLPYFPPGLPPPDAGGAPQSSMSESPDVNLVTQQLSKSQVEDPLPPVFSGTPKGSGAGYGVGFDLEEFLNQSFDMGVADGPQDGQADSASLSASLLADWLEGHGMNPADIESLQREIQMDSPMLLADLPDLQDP
Sequence of Serine/threonine-protein kinase 24 (Homo sapiens) (Q9Y6E0 whole entry, looked up): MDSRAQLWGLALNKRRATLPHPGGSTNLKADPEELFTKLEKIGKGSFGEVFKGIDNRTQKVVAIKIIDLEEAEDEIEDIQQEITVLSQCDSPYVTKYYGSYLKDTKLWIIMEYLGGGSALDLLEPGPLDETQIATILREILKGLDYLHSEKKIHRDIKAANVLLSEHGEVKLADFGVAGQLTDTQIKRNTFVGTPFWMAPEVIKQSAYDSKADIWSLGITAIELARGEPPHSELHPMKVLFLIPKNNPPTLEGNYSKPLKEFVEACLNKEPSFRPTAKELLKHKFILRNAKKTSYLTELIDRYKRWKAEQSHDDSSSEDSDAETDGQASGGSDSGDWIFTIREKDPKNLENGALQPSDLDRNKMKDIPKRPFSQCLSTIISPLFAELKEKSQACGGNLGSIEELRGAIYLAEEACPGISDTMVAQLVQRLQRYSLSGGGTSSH

Activity [1]: 32% | Activity [2]: 0.95% | Activity [3]: 23% | Activity [4]: 28% | Activity [5]: 10% | Activity [6]: 1.8% | Activity [7]: 3.4% | Activity [8]: 26% | Activity [9]: 14%
Structure (SMILES): O=C1c2ccccc2-c2n[nH]c3cccc1c23

Activity [10]: 11% | Kd (Focal adhesion kinase 1): 440 nM | inhibition [13]: Active | Activity [17]: 23% | Activity [18]: 24% | Kd (Activated CDC42 kinase 1): 3100 nM
Structure (SMILES): COc1cc(N2CCC(O)CC2)ccc1Nc1cc(Nc2ccccc2S(=O)(=O)C(C)C)c2cc[nH]c2n1
Activity (HCT-116): Active | Activity (U2OS [11]): 1% | Activity (HeLa S3): inactive | Activity (TERT-RPE1): Toxic | Activity (HeLa): Active | Activity (U2OS [12]): Dose-Dependent Effect | Activity (U2OS [14]): Active | Activity (U2OS [15]): inactive | Activity (U2OS [16]): Active | Activity (U2OS [19]): ~100%
